In brackets after ≈: the same amount, converted by molar mass.
System: Enterobacter cloacae
Test: In vitro antibacterial activity against Enterobacter cloacae ATCC 23355
Type: functional
Conditions: not given
Summary of the method: (§1)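 Agar dilution MIC. DMSO stocks at 5 mg/mL were serially 2-fold diluted in nutrient broth and mixed into Mueller-Hinton agar, with 5% defibrinated rabbit blood for hemophilic bacteria. Final range was 12.5 to 0.006 µg/mL. Overnight growth was suspended in saline to McFarland 6 (2 × 10^6/mL) and Steers-replicated. Plates were incubated 30 h at 37 °C; MIC was the lowest concentration preventing visible growth.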

| Compound | MIC |
| --- | --- |
| Cc1c(F)cc2c(=O)c(C(=O)O)cn3c2c1CCC3 | 0.4 µg/mL (≈ 1.53 µM) |
| Cc1c(F)cc2c(=O)c(C(=O)O)cn3c2c1CC[C@@H]3C | 0.1 µg/mL (≈ 0.363 µM) |
| Cc1c(F)cc2c(=O)c(C(=O)O)cn3c2c1CC[C@H]3C | 3.1 µg/mL (≈ 11.3 µM) |
| Cc1c(F)cc2c(=O)c(C(=O)O)cn3c2c1CCC3C (racemic) [IBAFLOXACIN] | 0.2 µg/mL (≈ 0.727 µM) |

System: not listed separately
Test: In vitro antibacterial activity against Salmonella typhi-CDC M4694
Type: functional, salmonella typhosa
Conditions: not given
Summary of the method: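 Agar dilution MIC: compounds dissolved in DMSO (5 mg/mL stock), 2-fold serial dilutions in nutrient broth, mixed into Mueller-Hinton agar; series 12.5 down to 0.006 μg/mL. Overnight culture suspended in saline to McFarland 6 (2 × 10^6/mL), spotted with Steers replicator. Incubated 37 °C for 30 h; MIC = lowest concentration preventing visible growth.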

| Compound | MIC |
| --- | --- |
| Cc1c(F)cc2c(=O)c(C(=O)O)cn3c2c1CCC3 | 0.4 µg/mL (≈ 1.53 µM) |
| Cc1c(F)cc2c(=O)c(C(=O)O)cn3c2c1CC[C@@H]3C | 0.05 µg/mL (≈ 0.182 µM) |
| Cc1c(F)cc2c(=O)c(C(=O)O)cn3c2c1CC[C@H]3C | 3.1 µg/mL (≈ 11.3 µM) |
| Cc1c(F)cc2c(=O)c(C(=O)O)cn3c2c1CCC3C (racemic) [IBAFLOXACIN] | 0.1 µg/mL (≈ 0.363 µM) |

System: Serratia marcescens
Test: In vitro antibacterial activity against Serratia marcescens ATCC 8100
Type: functional
Conditions: not given
Summary of the method: as §1

| Compound | MIC |
| --- | --- |
| Cc1c(F)cc2c(=O)c(C(=O)O)cn3c2c1CCC3 | 0.8 µg/mL (≈ 3.06 µM) |
| Cc1c(F)cc2c(=O)c(C(=O)O)cn3c2c1CC[C@@H]3C | 0.2 µg/mL (≈ 0.727 µM) |
| Cc1c(F)cc2c(=O)c(C(=O)O)cn3c2c1CC[C@H]3C | 3.1 µg/mL (≈ 11.3 µM) |
| Cc1c(F)cc2c(=O)c(C(=O)O)cn3c2c1CCC3C (racemic) [IBAFLOXACIN] | 0.4 µg/mL (≈ 1.45 µM) |

System: Bordetella pertussis
Test: In vitro antibacterial activity against Bordetella pertussis ATCC 10380
Type: functional
Conditions: not given
Summary of the method: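 Agar dilution on Mueller-Hinton agar with drug from 5 mg/mL DMSO stocks, 2-fold diluted through nutrient broth to 12.5–0.006 µg/mL. Inoculum was applied by Steers replicator. MIC was read as the lowest concentration with no visible growth.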

| Compound | MIC |
| --- | --- |
| Cc1c(F)cc2c(=O)c(C(=O)O)cn3c2c1CCC3 | 0.8 µg/mL (≈ 3.06 µM) |
| Cc1c(F)cc2c(=O)c(C(=O)O)cn3c2c1CC[C@@H]3C | 0.012 µg/mL (≈ 0.0436 µM) |
| Cc1c(F)cc2c(=O)c(C(=O)O)cn3c2c1CC[C@H]3C | 1.6 µg/mL (≈ 5.81 µM) |
| Cc1c(F)cc2c(=O)c(C(=O)O)cn3c2c1CCC3C (racemic) [IBAFLOXACIN] | 0.025 µg/mL (≈ 0.0908 µM) |

System: Staphylococcus epidermidis
Test: In vitro antibacterial activity against Staphylococcus epidermidis ATCC 12228
Type: functional
Conditions: not given
Summary of the method: as §1

| Compound | MIC |
| --- | --- |
| Cc1c(F)cc2c(=O)c(C(=O)O)cn3c2c1CCC3 | 1.6 µg/mL (≈ 6.12 µM) |
| Cc1c(F)cc2c(=O)c(C(=O)O)cn3c2c1CC[C@@H]3C | 0.05 µg/mL (≈ 0.182 µM) |
| Cc1c(F)cc2c(=O)c(C(=O)O)cn3c2c1CC[C@H]3C | 6.2 µg/mL (≈ 22.5 µM) |
| Cc1c(F)cc2c(=O)c(C(=O)O)cn3c2c1CCC3C (racemic) [IBAFLOXACIN] | 0.1 µg/mL (≈ 0.363 µM) |

System: Streptococcus pyogenes
Test: In vitro antibacterial activity against Streptococcus pyogenes ATCC 1961-1
Type: functional
Conditions: not given
Summary of the method: as §1

| Compound | MIC |
| --- | --- |
| Cc1c(F)cc2c(=O)c(C(=O)O)cn3c2c1CCC3 | 12.5 µg/mL (≈ 47.8 µM) |
| Cc1c(F)cc2c(=O)c(C(=O)O)cn3c2c1CC[C@@H]3C | 1.6 µg/mL (≈ 5.81 µM) |
| Cc1c(F)cc2c(=O)c(C(=O)O)cn3c2c1CC[C@H]3C | 12.5 µg/mL (≈ 45.4 µM) |
| Cc1c(F)cc2c(=O)c(C(=O)O)cn3c2c1CCC3C (racemic) [IBAFLOXACIN] | 0.8 µg/mL (≈ 2.91 µM) |

System: Haemophilus influenzae
Test: In vitro antibacterial activity against Haemophilus influenzae ATCC 9333
Type: functional
Conditions: not given
Summary of the method: as §1

| Compound | MIC |
| --- | --- |
| Cc1c(F)cc2c(=O)c(C(=O)O)cn3c2c1CCC3 | 0.1 µg/mL (≈ 0.383 µM) |
| Cc1c(F)cc2c(=O)c(C(=O)O)cn3c2c1CC[C@@H]3C | 0.006 µg/mL (≈ 0.0218 µM) |
| Cc1c(F)cc2c(=O)c(C(=O)O)cn3c2c1CC[C@H]3C | 0.4 µg/mL (≈ 1.45 µM) |
| Cc1c(F)cc2c(=O)c(C(=O)O)cn3c2c1CCC3C (racemic) [IBAFLOXACIN] | 0.006 µg/mL (≈ 0.0218 µM) |

System: Escherichia coli
Test: In vitro antibacterial activity against Escherichia coli ATCC 15221
Type: functional
Conditions: not given
Summary of the method: as §1

| Compound | MIC |
| --- | --- |
| Cc1c(F)cc2c(=O)c(C(=O)O)cn3c2c1CCC3 | 0.8 µg/mL (≈ 3.06 µM) |
| Cc1c(F)cc2c(=O)c(C(=O)O)cn3c2c1CC[C@@H]3C | 0.1 µg/mL (≈ 0.363 µM) |
| Cc1c(F)cc2c(=O)c(C(=O)O)cn3c2c1CC[C@H]3C | 6.2 µg/mL (≈ 22.5 µM) |
| Cc1c(F)cc2c(=O)c(C(=O)O)cn3c2c1CCC3C (racemic) [IBAFLOXACIN] | 0.2 µg/mL (≈ 0.727 µM) |

System: Pseudomonas aeruginosa
Test: In vitro antibacterial activity against Pseudomonas aeruginosa ATCC 15422
Type: functional
Conditions: not given
Summary of the method: as §1

| Compound | MIC |
| --- | --- |
| Cc1c(F)cc2c(=O)c(C(=O)O)cn3c2c1CCC3 | 12.5 µg/mL (≈ 47.8 µM) |
| Cc1c(F)cc2c(=O)c(C(=O)O)cn3c2c1CC[C@@H]3C | 3.1 µg/mL (≈ 11.3 µM) |
| Cc1c(F)cc2c(=O)c(C(=O)O)cn3c2c1CC[C@H]3C | 12.5 µg/mL (≈ 45.4 µM) |
| Cc1c(F)cc2c(=O)c(C(=O)O)cn3c2c1CCC3C (racemic) [IBAFLOXACIN] | 6.2 µg/mL (≈ 22.5 µM) |

System: Enterococcus faecalis
Test: In vitro antibacterial activity against Streptococcus Streptococcus faecalis ATCC 10741
Type: functional
Conditions: not given
Summary of the method: as §1

| Compound | MIC |
| --- | --- |
| Cc1c(F)cc2c(=O)c(C(=O)O)cn3c2c1CCC3 | 12.5 µg/mL (≈ 47.8 µM) |
| Cc1c(F)cc2c(=O)c(C(=O)O)cn3c2c1CC[C@@H]3C | 0.8 µg/mL (≈ 2.91 µM) |
| Cc1c(F)cc2c(=O)c(C(=O)O)cn3c2c1CC[C@H]3C | 12.5 µg/mL (≈ 45.4 µM) |

System: Staphylococcus aureus
Test: In vitro antibacterial activity against Staphylococcus aureus ATCC 6538-P
Type: functional
Conditions: not given
Summary of the method: as §1

| Compound | MIC |
| --- | --- |
| Cc1c(F)cc2c(=O)c(C(=O)O)cn3c2c1CCC3 | 0.8 µg/mL (≈ 3.06 µM) |
| Cc1c(F)cc2c(=O)c(C(=O)O)cn3c2c1CC[C@@H]3C | 0.025 µg/mL (≈ 0.0908 µM) |
| Cc1c(F)cc2c(=O)c(C(=O)O)cn3c2c1CC[C@H]3C | 3.1 µg/mL (≈ 11.3 µM) |
| Cc1c(F)cc2c(=O)c(C(=O)O)cn3c2c1CCC3C (racemic) [IBAFLOXACIN] | 0.05 µg/mL (≈ 0.182 µM) |

System: not listed separately
Test: In vitro antibacterial activity against Pseudomonas cepacia ATCC 25608
Type: functional
Conditions: Burkholderia cepacia
Summary of the method: as §1

| Compound | MIC |
| --- | --- |
| Cc1c(F)cc2c(=O)c(C(=O)O)cn3c2c1CCC3 | 6.2 µg/mL (≈ 23.7 µM) |
| Cc1c(F)cc2c(=O)c(C(=O)O)cn3c2c1CC[C@@H]3C | 0.8 µg/mL (≈ 2.91 µM) |
| Cc1c(F)cc2c(=O)c(C(=O)O)cn3c2c1CC[C@H]3C | 12.5 µg/mL (≈ 45.4 µM) |
| Cc1c(F)cc2c(=O)c(C(=O)O)cn3c2c1CCC3C (racemic) [IBAFLOXACIN] | 0.8 µg/mL (≈ 2.91 µM) |

System: Enterococcus faecalis
Test: In vitro antibacterial activity against Streptococcus faecalis ATCC 10741
Type: functional
Conditions: not given
Summary of the method: as §1

| Compound | MIC |
| --- | --- |
| Cc1c(F)cc2c(=O)c(C(=O)O)cn3c2c1CCC3C (racemic) [IBAFLOXACIN] | 0.8 µg/mL (≈ 2.91 µM) |

System: Proteus mirabilis
Test: In vitro antibacterial activity against Proteus mirabilis-R 119
Type: functional
Conditions: not given
Summary of the method: as §1

| Compound | MIC |
| --- | --- |
| Cc1c(F)cc2c(=O)c(C(=O)O)cn3c2c1CCC3 | 1.6 µg/mL (≈ 6.12 µM) |
| Cc1c(F)cc2c(=O)c(C(=O)O)cn3c2c1CC[C@@H]3C | 0.4 µg/mL (≈ 1.45 µM) |
| Cc1c(F)cc2c(=O)c(C(=O)O)cn3c2c1CC[C@H]3C | 12.5 µg/mL (≈ 45.4 µM) |
| Cc1c(F)cc2c(=O)c(C(=O)O)cn3c2c1CCC3C (racemic) [IBAFLOXACIN] | 0.8 µg/mL (≈ 2.91 µM) |

System: Klebsiella pneumoniae
Test: In vitro antibacterial activity against Klebsiella pneumoniae ATCC 23357
Type: functional
Conditions: not given
Summary of the method: as §1

| Compound | MIC |
| --- | --- |
| Cc1c(F)cc2c(=O)c(C(=O)O)cn3c2c1CCC3 | 0.8 µg/mL (≈ 3.06 µM) |
| Cc1c(F)cc2c(=O)c(C(=O)O)cn3c2c1CC[C@@H]3C | 0.1 µg/mL (≈ 0.363 µM) |
| Cc1c(F)cc2c(=O)c(C(=O)O)cn3c2c1CC[C@H]3C | 6.2 µg/mL (≈ 22.5 µM) |
| Cc1c(F)cc2c(=O)c(C(=O)O)cn3c2c1CCC3C (racemic) [IBAFLOXACIN] | 0.2 µg/mL (≈ 0.727 µM) |
